Measurements: ChEMBL document CHEMBL1126740, “(S)- and (R)-8-(di-n-propylamino)-6,7,8,9-tetrahydro-3H-benz[e]indole-1-carbaldehyde: a new class of orally active 5-HT1A-receptor agonists” (J Med Chem, 1993)
The source made the active and inactive calls. The rule behind the calls is not given here.

How the values were obtained:
[1] = target: D(2) dopamine receptor (Rattus norvegicus, UniProt P61169); experiment: Displacement of [3H]spiperone from dopamine receptor D2
How it was run: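 Rat striatal membranes in 50 mM potassium phosphate buffer (3 mg original tissue) incubated with 0.5 nM [3H]spiperone for 10 min at 37 °C. Nonspecific binding was defined with 10 μM 6,7-ADTN. Ki was calculated by Cheng–Prusoff; triplicates, 3–7 experiments.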

[2] = system: Rattus norvegicus; experiment: In vivo evaluation for 5-HTP accumulation in the limbic system in male rats (sc); assay type: functional
How it was run: (§1)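 Male Sprague-Dawley rats were pretreated with reserpine 5 mg/kg sc 18 h before dosing. DOPA and 5-HTP in limbic system, striatum and hemispheres were measured by HPLC with electrochemical detection. Dose-response curves used 4–6 dose levels (n = 4) for each region; ED50 was estimated graphically. Partial responses are given as the maximal % reduction at the highest dose tested.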

[3] = system: Rattus norvegicus; experiment: In vivo evaluation for DOPA accumulation in the hemispheres in male rats at highest dose tested; inactive; assay type: functional, organism-based; how it was run: as §1
[4] = system: Rattus norvegicus; experiment: In vivo evaluation for 5-HTP accumulation in the hemispheres in male rats (sc); assay type: functional; how it was run: as §1
[5] = system: Rattus norvegicus; experiment: In vivo evaluation for 5-HTP accumulation in the corpus striatum in male rats (sc); assay type: functional; how it was run: as §1
[6] = organism: Rattus norvegicus; experiment: Compound was tested for 5HT, Dopamine agonist mediated response in reserpine pretreated rats; mix DA, 5-HT syndrome; assay type: functional, organism-based
How it was run: (§2)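 Male Sprague-Dawley rats (200–300 g) were given reserpine 5 mg/kg sc 18 h before testing, then the test drug sc in the neck (n = 4). Motor activity was recorded by photocells for 30 min, with gross behaviour observed throughout. 5-HT syndrome: flat body posture, extended limbs, reciprocal forepaw treading. DA response: locomotion and stereotypies.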

[7] = system: Rattus norvegicus; experiment: Maximal reduction in percent (Partial response) of DOPA accumulation rat limbic system at highest test dose of […] (sc); assay type: functional
[8] = system: Rattus norvegicus; experiment: In vivo evaluation for DOPA accumulation in the corpus striatum in male rats (sc); assay type: functional; how it was run: as §1
[9] = organism: Rattus norvegicus; experiment: Compound was tested for 5HT, Dopamine agonist mediated response in reserpine pretreated rats; no change; assay type: functional, organism-based; how it was run: as §2
[10] = system: Rattus norvegicus; experiment: In vivo evaluation for DOPA accumulation in the hemispheres in male rats (sc); assay type: functional; how it was run: as §1
[11] = system: Rattus norvegicus; experiment: In vivo evaluation for DOPA accumulation in the limbic system in male rats (sc); assay type: functional; how it was run: as §1
[12] = system: Rattus norvegicus; experiment: Maximal reduction in percent (Partial response) of DOPA accumulation rat corpus striatum at highest test dose of 3.1 uM/Kg (sc); assay type: functional; how it was run: as §1
[13] = system: Rattus norvegicus; experiment: Maximal reduction in percent (Partial response) of DOPA accumulation rat limbic system at highest test dose of 3.1 uM/Kg (sc); assay type: functional
[14] = system: Rattus norvegicus; experiment: In vivo evaluation for DOPA accumulation in the hemispheres in male rats at highest test dose of 50 uM/Kg (sc); inactive; assay type: functional, organism-based; how it was run: as §1
[15] = organism: Rattus norvegicus; experiment: Compound was tested for 5-HT behavioral response in reserpine pretreated rats; +5HT syndrome; assay type: functional, organism-based; how it was run: as §2
[16] = system: Rattus norvegicus; experiment: In vivo evaluation for DOPA accumulation in the limbic system in male rats at highest test dose of 50 uM/Kg (sc); inactive; assay type: functional, organism-based; how it was run: as §1
[17] = system: Rattus norvegicus; experiment: In vivo evaluation for DOPA accumulation in the corpus striatum in male rats at highest test dose of 50 uM/Kg (sc); inactive; assay type: functional, organism-based; how it was run: as §1
[18] = system: Rattus norvegicus; experiment: Maximal reduction in percent (Partial response) of DOPA accumulation rat hemispheres at highest test dose of 4.0 uM/kg (sc); assay type: functional; how it was run: as §1
[19] = Area under curve at 10 uM/dg administered perorally; assay type: ADME; conditions: po
How it was run: (§3)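 Male Sprague-Dawley rats (300 g) carrying arterial catheters, used 24 h after surgery; animals dosed orally were starved 18 h beforehand. Blood was sampled at intervals up to 12 h after dosing. Drug levels were measured by HPLC with fluorescence detection (ex 285, em 365) or by GC/MS, calibrated against spiked blank blood. AUC was taken from concentration-time curves; n = 4–6.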

[20] = Half life of compound at 2 uM/dg administered intravenously; assay type: ADME, organism-based; conditions: in vivo, iv; how it was run: as §3
[21] = system: Rattus norvegicus; experiment: In vivo evaluation for 5-HTP accumulation in the corpus striatum in male rats (po); assay type: functional; how it was run: as §1
[22] = Bioavailability in rat; assay type: ADME, organism-based; conditions: in vivo
How it was run: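 Blood was drawn at intervals up to 12 h and assayed by HPLC-fluorescence or GC/MS against spiked blank-blood standards. F is the ratio of oral to intravenous areas under the blood concentration-time curves; n = 4–6.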

[23] = Ratio of ED50 values when the compound was administered subcutaneously to that of peroral administration; assay type: ADME
How it was run: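 Male Sprague-Dawley rats (200–300 g) pretreated with reserpine (5 mg/kg sc, 18 h earlier). Compound given sc or po. 5-HTP accumulation in the limbic system was measured by HPLC with electrochemical detection. ED50 values came from dose-response curves of 4–6 dose levels (n = 4), and the sc ED50 was divided by the po ED50.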

[24] = organism: Rattus norvegicus; experiment: Maximal reduction in percent (Partial response) of DOPA accumulation rat corpus striatum at highest test dose; inactive; assay type: functional, organism-based; how it was run: as §1
[25] = Maximum concentration of the drug at 10 umol/dg administered perorally; assay type: ADME, organism-based; parameters: route oral; conditions: in vivo, po
How it was run: (§4)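 Male Sprague-Dawley rats (300 g) with arterial catheters were dosed 24 h after surgery; orally dosed rats were starved 18 h beforehand. Blood was sampled at intervals up to 12 h and analysed by HPLC with fluorescence detection (ex 285, em 365) or by GC/MS. Cmax is in pmol/mL and tmax in min, mean ± SEM, n = 4–6.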

[26] = organism: Rattus norvegicus; experiment: Maximal reduction in percent (Partial response) of DOPA accumulation rat hemispheres at highest test dose; inactive; assay type: functional, organism-based; how it was run: as §1
[27] = system: Rattus norvegicus; experiment: Maximal reduction in percent (Partial response) of DOPA accumulation rat limbic system at highest test dose of 12.5 uM/Kg (sc); assay type: functional
[28] = organism: Rattus norvegicus; experiment: Maximal reduction in percent (Partial response) of DOPA accumulation rat limbic system at highest test dose; inactive; assay type: functional, organism-based
[29] = system: Rattus norvegicus; experiment: Maximal reduction in percent (Partial response) of DOPA accumulation rat corpus striatum at highest test dose of 12.5 uM/Kg (sc); assay type: functional; how it was run: as §1
[30] = system: Rattus norvegicus; experiment: In vivo evaluation for 5-HTP accumulation in the limbic system in male rats (po); assay type: functional; how it was run: as §1
[31] = target: T1, 5-hydroxytryptamine receptor 1A (Rattus norvegicus, UniProt P19327); experiment: In vitro binding affinity against 5-hydroxytryptamine 1A receptor using [3H]8-OH-DPAT
T1 sequence (P19327 whole entry): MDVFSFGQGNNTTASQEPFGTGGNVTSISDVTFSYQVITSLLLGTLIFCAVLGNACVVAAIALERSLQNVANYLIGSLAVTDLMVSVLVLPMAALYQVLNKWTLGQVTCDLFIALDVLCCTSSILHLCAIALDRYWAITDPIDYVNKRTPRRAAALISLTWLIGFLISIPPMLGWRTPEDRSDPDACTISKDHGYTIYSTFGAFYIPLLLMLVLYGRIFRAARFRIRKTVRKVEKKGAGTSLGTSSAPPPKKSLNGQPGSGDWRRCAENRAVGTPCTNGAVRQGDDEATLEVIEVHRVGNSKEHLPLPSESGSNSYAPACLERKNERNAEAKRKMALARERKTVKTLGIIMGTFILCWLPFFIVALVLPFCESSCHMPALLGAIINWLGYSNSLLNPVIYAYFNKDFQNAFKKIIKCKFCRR
How it was run: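 Rat whole-brain membranes (brainstem and cerebellum removed) in 50 mM Tris pH 8.0 containing NaCl, CaCl2, MgCl2 and 10 μM pargyline, 10 mg tissue per tube. Nonspecific binding was defined with 10 μM 5-HT. IC50 was taken by semi-log linear regression and Ki by Cheng–Prusoff; triplicates.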

[32] = Maximum concentration of the drug at 2 umol/dg administered intravenously; assay type: ADME, organism-based; parameters: route intravenous; conditions: in vivo, iv; how it was run: as §4
[33] = system: Rattus norvegicus; experiment: In vivo evaluation for DOPA accumulation in the hemispheres in male rats at highest test dose; inactive; assay type: functional, organism-based; how it was run: as §1
[34] = Time taken to reach the maximum concentration of compound at 2 uM/dg administered intravenously; assay type: ADME, organism-based; conditions: in vivo, iv; how it was run: as §4
[35] = target: D(2) dopamine receptor (Homo sapiens, UniProt P14416); experiment: In vitro binding affinity against dopamine receptor D2 using [3H]raclopride as radioligand in CHO cells (sc); assay type: cell-based, Cricetulus griseus
[36] = system: Rattus norvegicus; experiment: In vivo evaluation for 5-HTP accumulation in the hemispheres in male rats (po); assay type: functional; how it was run: as §1
[37] = Area under curve at 2 uM/dg administered intravenously; assay type: ADME; conditions: iv; how it was run: as §3
[38] = target: T2, 5-hydroxytryptamine receptor 1A (Mus musculus, UniProt Q64264); experiment: In vitro binding affinity against 5-hydroxytryptamine 1A receptor using [3H]-8-OH-DPAT as radioligand in CHO cells (sc); assay type: cell-based, Cricetulus griseus
T2 sequence (Q64264 whole entry): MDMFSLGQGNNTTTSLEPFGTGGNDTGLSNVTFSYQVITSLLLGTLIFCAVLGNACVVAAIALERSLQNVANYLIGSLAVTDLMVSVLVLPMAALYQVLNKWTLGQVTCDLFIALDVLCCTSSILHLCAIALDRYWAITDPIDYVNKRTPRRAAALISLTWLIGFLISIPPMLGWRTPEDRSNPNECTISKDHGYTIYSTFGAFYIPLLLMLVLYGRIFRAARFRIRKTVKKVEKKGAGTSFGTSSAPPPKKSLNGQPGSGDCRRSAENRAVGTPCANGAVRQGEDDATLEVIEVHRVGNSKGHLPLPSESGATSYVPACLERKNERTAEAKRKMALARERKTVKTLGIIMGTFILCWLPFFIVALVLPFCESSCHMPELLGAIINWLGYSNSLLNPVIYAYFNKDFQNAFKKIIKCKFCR

Chain of D(2) dopamine receptor (Rattus norvegicus, UniProt P61169) (P61169 whole entry): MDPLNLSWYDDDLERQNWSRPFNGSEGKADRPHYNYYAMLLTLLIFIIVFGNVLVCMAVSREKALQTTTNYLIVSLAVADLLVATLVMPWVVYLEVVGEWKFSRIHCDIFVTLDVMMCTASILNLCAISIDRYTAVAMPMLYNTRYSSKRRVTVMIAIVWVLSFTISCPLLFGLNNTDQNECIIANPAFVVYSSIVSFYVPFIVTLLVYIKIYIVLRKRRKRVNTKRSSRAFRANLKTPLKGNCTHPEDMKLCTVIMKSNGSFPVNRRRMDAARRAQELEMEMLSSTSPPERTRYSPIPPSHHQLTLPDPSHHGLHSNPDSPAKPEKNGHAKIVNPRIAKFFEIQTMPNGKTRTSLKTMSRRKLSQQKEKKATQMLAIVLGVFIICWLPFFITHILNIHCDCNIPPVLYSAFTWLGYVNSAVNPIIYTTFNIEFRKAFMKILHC
Chain of D(2) dopamine receptor (Homo sapiens, UniProt P14416) (P14416 whole entry): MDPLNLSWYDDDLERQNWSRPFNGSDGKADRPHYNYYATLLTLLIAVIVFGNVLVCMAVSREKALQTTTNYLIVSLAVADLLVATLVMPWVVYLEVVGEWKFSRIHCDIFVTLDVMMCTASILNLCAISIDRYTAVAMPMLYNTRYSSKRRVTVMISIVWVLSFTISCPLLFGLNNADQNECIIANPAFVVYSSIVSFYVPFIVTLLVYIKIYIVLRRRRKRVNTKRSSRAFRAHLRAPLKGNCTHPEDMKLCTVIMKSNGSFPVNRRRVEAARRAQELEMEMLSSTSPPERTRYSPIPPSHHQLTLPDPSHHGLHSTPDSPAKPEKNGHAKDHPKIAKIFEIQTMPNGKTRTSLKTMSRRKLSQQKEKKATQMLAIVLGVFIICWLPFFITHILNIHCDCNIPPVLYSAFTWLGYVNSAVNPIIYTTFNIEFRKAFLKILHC

Row | SMILES | Ki [1] [nM] | ED50 [2] [µmol/kg] | ED50 [3] | ED50 [4] [µmol/kg] | ED50 [5] [µmol/kg] | Behavioral response [6] | ED50 [8] [µmol/kg] | ED50 [11] [µmol/kg] | Behavioral response [15] | further results
1 | CCCN(CCC)[C@@H]1CCc2ccc3[nH]ccc3c2C1 | 100 | 0.2 | inactive | 0.41 | 0.25 | Active | 0.16 |  |  | Reduction [7]: 37%
2 | CN(C)[C@H]1CCc2ccc3[nH]ccc3c2C1 |  | 3.9 |  | 2.7 | 3.9 |  | 8 | 4.2 |  | Behavioral response [9]: inactive; ED50 [10]: 13 µmol/kg
3 | CCCN(CCC)[C@H]1CCc2ccc3[nH]ccc3c2C1 | 146 | 0.16 | inactive | 0.2 | 0.3 | Active |  |  |  | Reduction [12]: 37%; Reduction [13]: 31%
4 | CCCN(CCC)[C@@H]1CCc2cccc(O)c2C1 | 826 | 0.036 |  | 0.05 | 0.047 |  |  |  | Active | ED50 [14]: inactive; ED50 [16]: inactive; ED50 [17]: inactive
5 | CN(C)C1CCc2ccc3[nH]ccc3c2C1 (racemic) |  | 0.3 |  | 0.4 | 0.3 |  | 0.4 | 0.3 | Active | Reduction [18]: 34%
6 | CCCN(CCC)[C@H]1CCc2ccc3[nH]cc(C(C)=O)c3c2C1 | 3590 | 0.09 |  | 0.095 | 0.08 |  |  |  | Active | AUC [19]: 2224 pM/h/g; half-life at 2 µM [20]: 60 min; ED50 [21]: 1.1 µmol/kg; bioavailability [22]: 72%; Ratio [23]: 18; ED50 [24]: inactive; Cmax [25]: 606 pM ml-1; ED50 [26]: inactive; Reduction [27]: 37%; ED50 [28]: inactive; Reduction [29]: 25%; ED50 [30]: 0.5 µmol/kg; Ki [31]: 2 nM; Cmax [32]: 849 pM ml-1; ED50 [33]: inactive; Tmax at 2 µM [34]: 2 min; Ki [35]: 423 nM; ED50 [36]: 1.1 µmol/kg; AUC [37]: 607 pM/h/g; Ki [38]: 0.2 nM
